{"data": "Published values pooled from the literature", "target": "Tau-tubulin kinase 2 (TTBK2, Homo sapiens, UniProt Q6IQ55)", "read-out": "enzyme activity", "action": "inhibitor", "note": "Protocols differ between the studies behind these lines."}
{"Structure (SMILES)": "FC(F)(F)Oc1cccc(-c2cnc3ccc(-c4ccncc4)nn23)c1", "method": "radiometric", "tested at": "1 µM", "endpoint": "activity vs control", "value": "96%"}
{"Structure (SMILES)": "COc1cc(Nc2cnc(C#N)c(O[C@H](C)CN(C)C)n2)ncc1-c1cnn(C)c1", "method": "radiometric", "tested at": "1 µM", "endpoint": "remaining activity", "value": "100%"}
{"Structure (SMILES)": "CC(C)(C)c1nc(-c2cccc(NS(=O)(=O)c3c(F)cccc3F)c2F)c(-c2ccnc(N)n2)s1", "method": "radiometric", "tested at": "1 µM", "endpoint": "remaining activity", "value": "104%"}
{"Structure (SMILES)": "Cc1ccc(C(=O)NCc2ccsc2)cc1C#Cc1cn(C(C)C)c2ncnc(N)c12", "tested at": "1 µM", "endpoint": "activity vs control", "value": "87%"}
{"Structure (SMILES)": "O=C(Nc1cnn(-c2csc(C(=O)NC3COC3)c2)c1)Nc1ccccc1Cl", "tested at": "5 µM", "endpoint": "remaining activity", "value": "107%"}
{"Structure (SMILES)": "COc1cc(Cl)c(C(=O)N[C@@H](CN[C@H]2CC[C@@H](N)CC2)Cc2ccc(C#N)cc2)cc1-c1ccc(CN[C@H](C)c2ccc(C)cc2)o1", "tested at": "1 µM", "endpoint": "remaining activity", "value": "96%"}
{"Structure (SMILES)": "CN1CC(Oc2cnc(C#N)cc2-c2ccn3nc(NC(=O)C4CC4)cc3c2)C1", "tested at": "1 µM", "endpoint": "inhibition", "value": "13%"}
{"Structure (SMILES)": "CC(C)(C)c1nc2c(s1)c1nc(N)ncc1c1ccc(NS(=O)(=O)c3c(F)cccc3F)c(F)c12", "method": "radiometric", "tested at": "1 µM", "endpoint": "remaining activity", "value": "104%"}
{"Structure (SMILES)": "CC(C)(O)[C@H]1CC[C@H](Nc2ccc3ncc(-c4cccc(C(F)(F)F)c4)n3n2)CC1", "tested at": "1 µM", "endpoint": "remaining activity", "value": "94.4%"}
{"Structure (SMILES)": "O=C(Nc1cnn(-c2csc(C(=O)NC3COC3)c2)c1)Nc1c(F)cccc1Cl", "tested at": "5 µM", "endpoint": "remaining activity", "value": "104%"}
{"Structure (SMILES)": "COc1cc(/C=C/C(=O)CC(=O)/C=C/c2ccc(O)c(OC)c2)ccc1O", "tested at": "1 µM", "endpoint": "activity vs control", "value": "115%"}
